Assay [1] addresses T1, LIM domain kinase 2 (Homo sapiens, UniProt P53671). Kind of assay: Inhibition of recombinant full length LIMK2 (330 to 632 residues) (unknown origin) expressed in HEK293T cells incubated for 2 hrs in presence of tracer K10 by NanoBRET assay. It counts as cell-based.
Target sequence in this assay (P53671 whole entry, the tested form may be a part): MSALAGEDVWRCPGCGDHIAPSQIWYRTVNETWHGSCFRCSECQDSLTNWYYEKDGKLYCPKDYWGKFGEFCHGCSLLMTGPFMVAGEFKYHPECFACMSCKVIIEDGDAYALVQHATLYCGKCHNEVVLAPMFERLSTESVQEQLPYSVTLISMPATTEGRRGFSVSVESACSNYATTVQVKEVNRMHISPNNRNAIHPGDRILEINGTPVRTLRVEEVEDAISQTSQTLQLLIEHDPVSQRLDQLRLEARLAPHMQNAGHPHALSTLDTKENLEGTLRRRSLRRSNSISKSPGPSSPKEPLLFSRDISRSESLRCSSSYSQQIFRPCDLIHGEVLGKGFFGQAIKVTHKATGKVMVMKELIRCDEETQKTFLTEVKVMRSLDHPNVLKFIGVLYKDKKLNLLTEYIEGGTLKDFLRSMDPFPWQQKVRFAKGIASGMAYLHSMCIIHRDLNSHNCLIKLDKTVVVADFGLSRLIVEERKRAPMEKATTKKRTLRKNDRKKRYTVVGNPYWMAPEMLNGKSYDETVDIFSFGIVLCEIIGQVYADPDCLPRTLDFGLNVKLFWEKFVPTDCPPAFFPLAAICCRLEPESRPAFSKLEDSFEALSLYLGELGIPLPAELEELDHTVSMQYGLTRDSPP
Assay [2] deals with T2, LIM domain kinase 1 (Homo sapiens, UniProt P53667). Kind of assay: Inhibition of recombinant full length LIMK1 (330 to 637 residues) (unknown origin) expressed in HEK293T cells incubated for 2 hrs in presence of tracer K10 by NanoBRET assay. It counts as cell-based.
Target sequence in this assay (P53667 whole entry, the tested form may be a part): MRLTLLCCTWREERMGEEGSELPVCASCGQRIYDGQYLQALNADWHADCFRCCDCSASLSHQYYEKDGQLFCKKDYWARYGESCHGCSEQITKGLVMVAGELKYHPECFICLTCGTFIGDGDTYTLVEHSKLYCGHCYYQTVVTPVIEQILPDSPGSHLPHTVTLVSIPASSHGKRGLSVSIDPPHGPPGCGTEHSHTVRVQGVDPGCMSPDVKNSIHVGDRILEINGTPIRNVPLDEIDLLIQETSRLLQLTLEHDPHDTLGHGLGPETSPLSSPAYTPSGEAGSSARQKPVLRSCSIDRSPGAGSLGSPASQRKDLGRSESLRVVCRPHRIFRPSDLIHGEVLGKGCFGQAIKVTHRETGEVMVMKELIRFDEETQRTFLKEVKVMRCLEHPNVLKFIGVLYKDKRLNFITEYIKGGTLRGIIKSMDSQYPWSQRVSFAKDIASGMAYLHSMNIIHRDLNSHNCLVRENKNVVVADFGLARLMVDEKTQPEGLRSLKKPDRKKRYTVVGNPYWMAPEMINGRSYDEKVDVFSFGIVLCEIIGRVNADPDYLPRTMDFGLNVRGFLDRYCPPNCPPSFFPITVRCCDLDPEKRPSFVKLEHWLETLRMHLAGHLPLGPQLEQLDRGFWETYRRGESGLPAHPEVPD
Assay [3] addresses T2, LIM domain kinase 1. As to the kind of experiment: Binding affinity to recombinant LIMK1 (330 to 637 residues) (unknown origin) expressed in baculovirus infected insect cells assessed as change in melting temperature at 10 uM by differential scanning fluorimetry.
Target sequence in this assay (P53667 whole entry, looked up, the tested form may be a part): as the sequence (P53667 whole entry, the tested form may be a part) above
The test system of assay [4] is N1E-115. As to the kind of experiment: Inhibition of neurite outgrowth in BMP7 stimulated mouse N1E-115 cells transfected with siFMR1 preincubated for 12 hrs followed by BMP7 stimulation for 24 hrs. It counts as functional, cell-based. The note with it: dose 0.05-5 µM, time 36.0 hrs, DDE = dose-dependent effect. An outline of the steps:
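At 60 h, the medium was switched to 0.2% FBS containing inhibitor (0.05, 0.5 or 5 μM; DMSO stock) or DMSO for 12 h, then 10 ng/mL BMP7 was added for 24 h. The percentage of cells with neurites longer than one cell body was counted by microscopy, ≥100 cells per condition; mean + SD, N = 4.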

In assay [5] the target is T1, LIM domain kinase 2. Kind of assay: Binding affinity to recombinant LIMK2 (330 to 632 residues) (unknown origin) expressed in baculovirus infected insect cells assessed as change in melting temperature at 10 uM by differential scanning fluorimetry.
Target sequence in this assay (P53671 whole entry, looked up, the tested form may be a part): as the sequence (P53671 whole entry, the tested form may be a part) above

`O=C(c1ccc(S(=O)(=O)Nc2ccccc2)cc1)N(CCc1ccccc1)Cc1ccccc1`: the IC50 in assay [1] worked out at 92 nM; in assay [2], 251 nM. The ΔTm in assay [3] is 8.6 °C.

For `CC(C)C(=O)Nc1ncc(-c2cc(C(F)F)nn2-c2c(Cl)cccc2Cl)s1`, the inhibition result in assay [4] is “Dde”.

As to `CN(Cc1ccccc1)C(=O)c1ccc(S(=O)(=O)NCCc2ccccc2)cc1`, the ΔTm stood at 0.1 °C in assay [5] and 0.9 °C in assay [3].

On to `CN(Cc1ccccc1)C(=O)c1ccc(S(=O)(=O)Nc2cccc(Cl)c2)cc1`, for which, in assay [3], the shift in melting temperature (ΔTm) was found to be 0.9 °C.

For the compound `O=C(c1ccc(S(=O)(=O)Nc2ccccc2)cc1)N(CCc1cn(Cc2ccccc2)nn1)Cc1ccccc1`, the half-maximal inhibitory concentration (IC50) was determined as 121 nM in assay [1] and 472 nM in assay [2]. In addition, the ΔTm in assay [5] stood at 12.3 °C; in assay [3], 6.8 °C.

For `CCCCN(Cc1ccccc1)C(=O)c1ccc(S(=O)(=O)Nc2ccccc2)cc1`, the inhibition result in assay [4] was “Dde”.

As for `CC(C)C(=O)Nc1ncc(C(=O)NCCN(Cc2ccccc2)C(=O)c2ccc(S(=O)(=O)Nc3ccccc3)cc2)s1`, the inhibition result in assay [4] was “Dde”.

On to `CN(Cc1ccccc1)C(=O)c1ccc(S(=O)(=O)Nc2ccccc2)cc1`, for which, in assay [3], the thermal shift (ΔTm) worked out at 4.5 °C.

In the case of `CN(CCc1ccccc1)C(=O)c1ccc(S(=O)(=O)Nc2ccccc2)cc1`, the ΔTm amounted to 3.2 °C in assay [5] and 1.3 °C in assay [3].

Source of the values: ChEMBL document CHEMBL5108049, “Development and Characterization of Type I, Type II, and Type III LIM-Kinase Chemical Probes” (J Med Chem, 2022).
